Results: ChEMBL document CHEMBL1938394, “Time-dependent slowly-reversible inhibition of monoamine oxidase A by N-substituted 1,2,3,6-tetrahydropyridines” (Bioorg Med Chem, 2011)

What was measured:
[1] = target: T1, Amine oxidase [flavin-containing] A (Homo sapiens, UniProt P21397); assay: Inhibition of human recombinant MAOA expressed in insect cells assessed as oxidation of kynuramine substrate at 5 uM measured after additional enzyme added after 120 mins incubation; details: 2 h
T1 sequence (P21397 whole entry): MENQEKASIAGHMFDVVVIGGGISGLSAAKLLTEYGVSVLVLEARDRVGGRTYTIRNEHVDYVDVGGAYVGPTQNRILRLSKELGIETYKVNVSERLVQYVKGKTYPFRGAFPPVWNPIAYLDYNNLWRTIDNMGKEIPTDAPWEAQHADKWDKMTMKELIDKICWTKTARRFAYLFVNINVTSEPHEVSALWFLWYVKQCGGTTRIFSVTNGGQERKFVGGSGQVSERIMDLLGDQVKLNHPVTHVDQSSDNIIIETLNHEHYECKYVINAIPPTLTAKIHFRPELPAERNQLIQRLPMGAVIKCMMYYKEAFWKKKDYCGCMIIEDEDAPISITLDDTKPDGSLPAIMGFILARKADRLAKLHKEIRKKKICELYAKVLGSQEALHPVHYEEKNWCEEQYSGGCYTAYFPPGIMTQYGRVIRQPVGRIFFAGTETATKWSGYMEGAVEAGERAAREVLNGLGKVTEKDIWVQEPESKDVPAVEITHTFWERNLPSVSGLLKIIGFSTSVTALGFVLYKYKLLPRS
In short: (§1)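 Time course of kynuramine oxidation by recombinant human MAO-A at 37 °C in isotonic 0.1 M phosphate pH 7.4 with or without inhibitor. A second portion of substrate (150 μM kynuramine) was added at 90 min and fresh enzyme at 120 min, with product formation followed throughout.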

Homo sapiens = species: Homo sapiens; assay: Selectivity index, ratio of IC50 for human recombinant MAOB to IC50 for human recombinant MAOA
In short: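 MAO-A (0.005 mg/mL; 150 μM kynuramine, 60 min, 37 °C, […]) and MAO-B (0.01 mg/mL; 1000 μM benzylamine, 30 min, 37 °C, perchloric acid stop, benzaldehyde by HPLC-UV at 254 nm) in isotonic 0.1 M phosphate pH 7.4. Inhibitor 0–7000 μM. IC50s from sigmoidal log curves in triplicate. SI = MAO-B IC50 / MAO-A IC50.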

[2] = target: T1, Amine oxidase [flavin-containing] A; assay: Inhibition of human recombinant MAOA expressed in insect cells assessed as oxidation of kynuramine substrate at 5 uM up to 90 mins; details: 1.5 h; in short: as §1
[3] = target: T1, Amine oxidase [flavin-containing] A; assay: Inhibition of human recombinant MAOA expressed in insect cells using kynuramine as substrate by Kitz-Wilson plot analysis
In short: (§2)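 Recombinant human MAO-A preincubated at 37 °C with inhibitor (2–5 μM) or buffer control for 0, 10, 20, 30 or 40 min before kynuramine (150 μM) was added. Activity read after 30 min as % of control, n = 3. Kitz–Wilson slope replot: Ki from reciprocal of x-intercept, kinact from reciprocal of y-intercept.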

[4] = target: T1, Amine oxidase [flavin-containing] A; assay: Time dependent inhibition of human recombinant MAOA expressed in insect cells using kynuramine as substrate at 5 uM preincubated up to 40 mins before kynuramine substrate addition; in short: as §2
[5] = target: T1, Amine oxidase [flavin-containing] A; assay: Inhibition of human recombinant MAOA expressed in insect cells assessed as oxidation of kynuramine substrate at 5 uM measured after additional substrate added after 90 mins incubation; details: 1.5 h; in short: as §1
[6] = target: T1, Amine oxidase [flavin-containing] A; assay: Inhibition of human recombinant MAOA expressed in insect cells assessed as formation of 4-hydroxyquinoline at 5 uM preincubated for 1 hr before kynuramine substrate measured after 1 hr in presence of sodium borohydride
In short: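 MAO-A (0.005 mg/mL) preincubated 60 min at 37 °C with inhibitor in isotonic 0.1 M phosphate pH 7.4. NaBH4 (5 μL of 300 mM stock in water) then added and the mix held 15 min at 0 °C. It was dialyzed overnight at 0 °C, then read at 310 nm with 150 μM kynuramine over 60 min at 37 °C. Controls without inhibitor also got borohydride. n = 3.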

[7] = target: T1, Amine oxidase [flavin-containing] A; assay: Inhibition of human recombinant MAOA expressed in insect cells using kynuramine substrate after 60 mins
[8] = target: T2, Amine oxidase [flavin-containing] B (Homo sapiens, UniProt P27338); assay: Inhibition of human recombinant MAOB expressed in insect cells using benzylamine hydrochloride as substrate after 30 mins
T2 sequence (P27338 whole entry): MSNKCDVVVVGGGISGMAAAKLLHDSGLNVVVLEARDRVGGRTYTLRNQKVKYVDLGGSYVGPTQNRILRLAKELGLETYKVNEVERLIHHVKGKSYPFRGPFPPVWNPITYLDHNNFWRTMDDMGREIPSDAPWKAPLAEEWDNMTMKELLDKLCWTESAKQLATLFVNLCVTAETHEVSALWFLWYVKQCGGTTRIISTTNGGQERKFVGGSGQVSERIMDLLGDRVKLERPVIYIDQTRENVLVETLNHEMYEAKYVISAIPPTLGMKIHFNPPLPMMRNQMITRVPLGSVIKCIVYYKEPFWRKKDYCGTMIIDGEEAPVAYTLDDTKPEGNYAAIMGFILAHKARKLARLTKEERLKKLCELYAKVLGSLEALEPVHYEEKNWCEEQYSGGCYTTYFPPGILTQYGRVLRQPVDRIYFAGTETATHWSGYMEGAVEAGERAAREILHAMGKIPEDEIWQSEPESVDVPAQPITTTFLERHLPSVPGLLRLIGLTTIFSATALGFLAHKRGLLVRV
In short: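 Human recombinant MAO-B (0.01 mg/mL) in 0.1 M isotonic phosphate buffer pH 7.4, inhibitor 0–7000 µM, benzylamine 1000 µM final, 30 min at 37 °C. Stopped with perchloric acid; benzaldehyde measured by reverse-phase HPLC with UV 254 nm. IC50 from sigmoidal log dose–response fit; triplicate, mean ± SD.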

[9] = target: T3, MAO-A (amine oxidase [flavin-containing] A) (Homo sapiens, UniProt P21397); assay: Irreversible inhibition of human recombinant MAOA expressed in insect cells using kynuramine as substrate by Kitz-Wilson plot analysis; details: probe kynuramine; in short: as §2
T3 sequence (P21397 whole entry): T1 sequence (P21397 whole entry)

[10] = target: T1, Amine oxidase [flavin-containing] A; assay: Inhibition of human recombinant MAOA expressed in insect cells assessed as formation of 4-hydroxyquinoline at 5 uM preincubated for 1 hr before kynuramine substrate measured after 12 hrs of dialysis
In short: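 MAO-A (0.005 mg/mL) in 0.1 M sodium phosphate pH 7.4 made isotonic with NaCl, preincubated 1 h at 37 °C without substrate with inhibitor (final volume 1 mL), then dialyzed overnight at 0 °C against 250 mL buffer. Activity in dialysate read as product formation at 310 nm with 150 μM kynuramine over 60 min at 37 °C. 4-Hydroxyquinoline quantified by calibration curve. Means ± SD, n = 3.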

[11] = target: T1, Amine oxidase [flavin-containing] A; assay: Noncompetitive inhibition of human recombinant MAO-A assessed as dissociation constant for enzyme-inhibitor-substrate complex by Lineweaver-Burk plot analysis
[12] = target: T1, Amine oxidase [flavin-containing] A; assay: Noncompetitive inhibition of human recombinant MAO-A assessed as dissociation constant for enzyme-inhibitor complex by Lineweaver-Burk plot analysis
[13] = target: T1, Amine oxidase [flavin-containing] A; assay: Inhibition of human recombinant MAOA expressed in insect cells assessed as oxidation of kynuramine substrate measured after additional substrate added after 90 mins incubation; details: 1.5 h
[14] = target: T1, Amine oxidase [flavin-containing] A; assay: Mixed noncompetitive inhibition of human recombinant MAO-A assessed as dissociation constant for enzyme-inhibitor-substrate complex by Lineweaver-Burk plot analysis
In short: (§3)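 Human recombinant MAO-A (0.005 mg/mL) in 0.1 M sodium phosphate pH 7.4 made isotonic with NaCl, 37 °C, 30 min. Initial oxidation rates at four kynuramine levels (50–150 µM) without or with four inhibitor concentrations (range per compound, 5–1000 µM). Ki from Lineweaver–Burk plots and replots by linear regression; triplicate.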

[15] = target: T1, Amine oxidase [flavin-containing] A; assay: Inhibition of human recombinant MAOA expressed in insect cells assessed as oxidation of kynuramine substrate at 6 mM measured after additional substrate added after 90 mins incubation; details: 1.5 h
In short: (§4)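 Recombinant human MAO-A incubated with kynuramine, with or without inhibitor. Product formation followed over time. A second equivalent of substrate (150 µM kynuramine) added at 90 min and fresh enzyme added at 120 min.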

[16] = target: T1, Amine oxidase [flavin-containing] A; assay: Inhibition of human recombinant MAOA expressed in insect cells assessed as oxidation of kynuramine substrate at 6 mM measured after additional enzyme added after 120 mins incubation; details: 2 h, 6000 µM; in short: as §4
[17] = target: T1, Amine oxidase [flavin-containing] A; assay: Mixed noncompetitive inhibition of human recombinant MAO-A assessed as dissociation constant for enzyme-inhibitor complex by Lineweaver-Burk plot analysis; in short: as §3

Row | SMILES | inhibition (INH) [1] | Ratio IC50 (Homo sapiens) | inhibition (INH) [2] | Ki [3] | TDI [4] | inhibition (INH) [5] | inhibition (INH) [6] | IC50 [7] | IC50 [8] | kinact [9] | inhibition (INH) [10] | Ki [11] | Ki [12] | inhibition (INH) [13] | Ki [14] | inhibition (INH) [15] | inhibition (INH) [16] | Ki [17]
1 | Clc1ccc(OCCCN2CC=CCC2)c(Cl)c1 | Active | 25.4 | Active | 7.4 µM | Active | Active | Active | 2.6 µM | 66.4 µM | 0.002 s⁻¹ | Active | 0.9 µM | 2.2 µM |  |  |  |  | 
2 | COc1ccc(CCN2CC=CCC2)cc1 |  | 8 |  |  |  |  |  | 12 µM | 96.1 µM |  |  |  |  | Not Active |  |  |  | 
3 | CC1=CCN(CCc2ccccc2)CC1 |  | 2 |  |  |  |  |  | 623 µM | 1250 µM |  |  |  |  |  | 2590 µM | Active | Active | 408 µM
